# Source: ChEMBL document CHEMBL3865841, “Photosensitizer (PS)-cyanine dye (CD) conjugates: Impact of the linkers joining the PS and CD moieties and their orientation in tumor-uptake and photodynamic therapy (PDT)” (Eur J Med Chem, 2016)
# Active and inactive are the calls of the source. The rule behind the calls is not given here.
# Tests used:
# [1] = Ratio of drug uptake in tumor to skin in Balb/c mouse implanted with mouse Colon 26 cells at 0.3 umol/kg, iv after 24 hrs by reflectance spectroscopic analysis; format: ADME, organism-based; conditions: in vivo
# [2] = Drug uptake in human U87 cell lysosomes assessed as color overlay at 0.25 to 2 uM after 4 to 24 hrs in dark by FluoSpheres yellow green dye-based confocal microscopic analysis; format: ADME, Lysosome; conditions: u-87mg atcc
# In short: (§1)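 U87 glioblastoma cells seeded at 1.25 × 10⁵ in glass-bottom dishes, cultured 24–48 h, then given conjugate at 0.25, 0.5, 1.0 or 2.0 µM in the dark at 37°C for 4 h and 24 h. Co-stained with MitoTracker Red 2.5 nM for 10 min and FluoSpheres yellow/green 1/10,000 of a 1/10 stock for 24 h. Confocal imaging with excitation 488, 543 and 633 nm.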
# [3] = Phototoxicity against human U87 cells assessed as reduction in cell viability preincubated for 24 hrs with subsequent irradiation 4 J/cm2 followed by 48 hrs incubation in dark by MTT assay; format: functional, cell-based, U-87MG ATCC; conditions: U-87 MG, light or radiation study
# In short: (§2)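 Colon-26 (RPMI-1640, 10% FCS) or U87 (MEM, 10% FCS) cells at 5000/well were given conjugate at 0–4 µM for 24 h. Compounds were formulated in 1% Tween-80/D5W and diluted in medium. Cells were washed and refed, then irradiated at 4 J/cm², 3.2 mW/cm². Then 44 h at 37°C in the dark, MTT 4 h, DMSO, A560. EC50 at 4 J/cm². Colon-26: two independent experiments, triplicates.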
# [4] = Drug uptake in mouse colon 26 cell lysosomes assessed as color overlay at 0.25 to 2 uM after 4 to 24 hrs in dark by FluoSpheres yellow green dye-based confocal microscopic analysis; format: ADME, Lysosome; conditions: colon 26, 2 µM
# In short: (§3)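 Colon-26 cells seeded at 1.25 × 10⁵ in glass-bottom dishes, cultured 24–48 h, then given conjugate at 0.25, 0.5, 1.0 or 2.0 µM in the dark at 37°C for 4 h and 24 h. Co-stained with MitoTracker Red 2.5 nM for 10 min and FluoSpheres yellow/green 1/10,000 of a 1/10 stock for 24 h. Media replaced before Leica TCS SP2 confocal imaging; excitation 488 (lysosome), 543 (mitochondria), 633 nm (HPPH).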
# [5] = Drug uptake in human U87 cell mitochondria assessed as color overlay at 0.25 to 2 uM after 4 to 24 hrs in dark by mitotracker red dye-based confocal microscopic analysis; format: ADME; conditions: u-87mg atcc; in short: as §1
# [6] = Phototoxicity against mouse Colon 26 cells assessed as reduction in cell viability preincubated for 24 hrs with subsequent 4 J/cm2 irradiation measured after 48 hrs incubation in dark by MTT assay; format: functional, cell-based; conditions: Colon 26, light or radiation study; in short: as §2
# [7] = system: Mus musculus; assay: Toxicity in Balb/c mouse implanted with mouse Colon 26 cells assessed as mortality at 2.5 to 3.5 umol/kg, iv preincubated for 24 hrs subsequent irradiation at 128 J/cm2 measured up to 60 days; format: organism-based; conditions: in vivo, 1440 h
# In short: (§4)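 BALB/c mice carried s.c. Colon-26 tumours (1 × 10⁶ cells, right posterior shoulder) grown to 4–5 mm. Conjugates were given i.v. via the tail vein at 0.4–3.5 µmol/kg. At 24 h, unanaesthetised restrained mice received 665 nm laser light on a 1.1 cm spot (128 J/cm², 14 mW/cm²). Mice were observed daily for up to 60 days for death or morbidity, which led to euthanasia.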
# [8] = Drug uptake in Balb/c mouse liver implanted with mouse Colon 26 cells at 0.3 umol/kg, iv after 24 hrs by reflectance spectroscopic analysis; format: ADME, organism-based; conditions: in vivo
# [9] = system: Mus musculus; assay: Toxicity in Balb/c mouse implanted with mouse Colon 26 cells assessed as morbidity at 2.5 to 3.5 umol/kg, iv preincubated for 24 hrs subsequent irradiation at 128 J/cm2 measured up to 60 days; format: organism-based; conditions: in vivo, 1440 h; in short: as §4
# [10] = Drug uptake in mouse colon 26 cell mitochondria assessed as color overlay at 0.25 to 2 uM after 4 to 24 hrs in dark by mitotracker red dye-based confocal microscopic analysis; format: ADME; conditions: colon 26, 2 µM; in short: as §3
# [11] = Phototoxicity against mouse Colon 26 cells implanted in Balb/c mouse assessed as tumor cure incidents at 1.5 umol/kg, iv preincubated for 24 hrs with subsequent irradiation at 128 J/cm2 measured after 60 days; format: functional
# In short: (§5)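 BALB/c mice bore s.c. Colon-26 tumors (1 × 10⁶ cells, shoulder) of 4–5 mm. Conjugate given i.v. via tail vein at 0.4, 0.75, 1.5, 2.5 or 3.5 µmol/kg. At 24 h unanesthetized mice got 665 nm laser, 128 J/cm², 14 mW/cm², 1.1 cm spot. Regrowth checked daily, volume L*W²/2. Cure = no palpable tumor by day 60; euthanasia at 400 mm³.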
# [12] = Drug uptake in human U87 cells at 1 uM after 24 hrs in dark by flow cytometry; format: ADME, cell-based; conditions: u-87mg atcc
# In short: (§6)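 Colon-26 or U87 cells seeded at 5.0 × 10⁵ per well, 24 h, then exposed to conjugate at 1 µM in the dark at 37°C for 24 h. Cells harvested, spun cold at 10°C, resuspended in cold 2% FCS in PBS, run on a BD LSR II. Analysis used the 405 nm violet laser with 780/60, 710/50 and 660/20 nm filters.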
# [13] = Drug uptake in mouse Colon 26 cells at 1 uM after 24 hrs in dark by flow cytometry; format: ADME, cell-based; conditions: colon 26, 24 h; in short: as §6
# [14] = system: U-87MG ATCC; assay: Phototoxicity against human U87 cells xenografted in immunocompromized nude mouse assessed as increase in tumor cure incidents at 1.5 umol/kg, iv preincubated for 24 hrs subsequent irradiation at 128 J/cm2 measured after 60 days; format: functional, organism-based
# In short: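 Athymic nude mice bore s.c. U87 tumors (2 × 10⁶ cells) of 4–5 mm. Conjugate given i.v. at 1.5 µmol/kg. At 24 h post-injection tumors got 665 nm laser light, 128 J/cm², 14 mW/cm². Mice followed daily for regrowth; cure = no palpable tumor by day 60.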
# [15] = Phototoxicity against mouse Colon 26 cells implanted in Balb/c mouse assessed as tumor cure incidents at 3.5 umol/kg, iv pretreated for 24 hrs subsequent irradiation at 128 J/cm2 measured after 60 days relative to control; format: functional; in short: as §5
# [16] = system: Colon 26; assay: Phototoxicity against mouse Colon 26 cells implanted in Balb/c mouse assessed as increase in tumor cure incidents at 0.75 to 1.5 umol/kg, iv preincubated for 24 hrs with subsequent irradiation at 128 J/cm2 measured up to 60 days; format: functional, organism-based; in short: as §5
# [17] = Drug uptake in human U87 cell lysosomes assessed as color overlay at 1 uM after 24 hrs in dark by FluoSpheres yellow green dye-based confocal microscopic analysis; format: ADME, Lysosome; conditions: u-87mg atcc
# In short: (§7)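 U87 cells held with conjugate at 1 µM, imaged 24 h later by confocal microscopy. Lysosomal FluoSpheres yellow green at 1/100,000 dilution of commercial stock; MitoTracker Red 2.5 nM for 10 min. Overlays of the conjugate signal with each organelle dye.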
# [18] = Drug uptake in human U87 cell mitochondria assessed as color overlay at 1 uM after 24 hrs in dark by mitotracker red dye-based confocal microscopic analysis; format: ADME; conditions: u-87mg atcc; in short: as §7
# [19] = Drug uptake in mouse colon 26 cell mitochondria assessed as color overlay at 1 uM after 24 hrs in dark by mitotracker red dye-based confocal microscopic analysis; format: ADME; conditions: colon 26, 24 h
# In short: (§8)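 Colon-26 cells held with conjugate at 1 µM, imaged 24 h later by confocal microscopy. Lysosomal dye FluoSpheres yellow green at 1/100,000 dilution of commercial stock; mitochondrial MitoTracker Red at 2.5 nM for 10 min. Overlays of the conjugate signal with each organelle dye.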
# [20] = Drug uptake in mouse colon 26 cell lysosomes assessed as color overlay at 1 uM after 24 hrs in dark by FluoSpheres yellow green dye-based confocal microscopic analysis; format: ADME, Lysosome; conditions: colon 26, 24 h; in short: as §8
# [21] = Drug uptake in immunocompromized nude mouse tumor xenografted with human U87 cells at 0.03 umol/kg, iv after 24 to 72 hrs by reflectance spectroscopic analysis; format: ADME, organism-based, Neoplasm, U-87MG ATCC; conditions: in vivo
SMILES,Ratio [1],Drug uptake [2],Drug uptake [4],Drug uptake [5],Drug uptake [8],Drug uptake [10],Drug uptake [12],Drug uptake [13],EC50 [3] [µM],EC50 [6] [µM],Activity [7],Activity [9],Activity [11] [%],Activity [14],Activity [15] [%],Activity [16],further results
CCCCCCOC(C)c1c(C)c2cc3nc(c4c5[nH]c(cc6nc(cc1[nH]2)C(C)=C6CC)c(C)c5C(=O)C4)[C@@H](CCC(=O)NCCNC(=O)c1ccc(SC2=C(/C=C/C4=[N+](CCCCS(=O)(=O)[O-])c5ccc6ccccc6c5C4(C)C)CCC/C2=C\C=C2\N(CCCCS(=O)(=O)O)c4ccc5ccccc5c4C2(C)C)cc1)[C@@H]3C (stereo partly specified),2,Active,Active,Active,Active,Active,–,–,0.79,2.51,Toxic,Toxic,–,–,–,–,–
CCCCCCOC(C)c1c(C)c2cc3nc(c4c5[nH]c(cc6nc(cc1[nH]2)C(C)=C6CC)c(C)c5C(=O)C4)[C@@H](CCC(=O)NCCCCNC(=O)c1cccc(SC2=C(/C=C/C4=[N+](CCCCS(=O)(=O)[O-])c5ccc6ccccc6c5C4(C)C)CCC/C2=C\C=C2\N(CCCCS(=O)(=O)O)c4ccc5ccccc5c4C2(C)C)c1)[C@@H]3C (stereo partly specified),6.5,–,–,–,Active,–,Active,Active,0.15,0.18,–,–,80,Active,–,–,Drug uptake [17]: Active; Drug uptake [18]: Active; Drug uptake [19]: Active; Drug uptake [20]: Active; Drug uptake [21]: Active
CCCCCCOC(C)c1c(C)c2cc3nc(c4c5[nH]c(cc6nc(cc1[nH]2)C(C)=C6CC)c(C)c5C(=O)C4)[C@@H](CCC(=O)NCCNC(=O)c1cccc(SC2=C(/C=C/C4=[N+](CCCCS(=O)(=O)[O-])c5ccc6ccccc6c5C4(C)C)CCC/C2=C\C=C2\N(CCCCS(=O)(=O)O)c4ccc5ccccc5c4C2(C)C)c1)[C@@H]3C (stereo partly specified),2.5,Active,Active,Active,Active,Active,–,–,0.57,1.58,Toxic,Toxic,80,–,–,–,–

# Second part, led by results:
Ratio [1],Drug uptake [2],Drug uptake [4],Drug uptake [5],Drug uptake [8],Drug uptake [10],Drug uptake [12],Drug uptake [13],SMILES,EC50 [3] [µM],EC50 [6] [µM],Activity [7],Activity [9],Activity [11] [%],Activity [14],Activity [15] [%],Activity [16],further results
10,Active,Active,Active,Active,Active,Active,Active,CCCCCCOC(C)c1c(C)c2cc3nc(c4c5[nH]c(cc6nc(cc1[nH]2)C(C)=C6CC)c(C)c5C(=O)C4)[C@@H](CCC(=O)NCCCCNC(=O)c1ccc(SC2=C(/C=C/C4=[N+](CCCCS(=O)(=O)[O-])c5ccc6ccccc6c5C4(C)C)CCC/C2=C\C=C2\N(CCCCS(=O)(=O)O)c4ccc5ccccc5c4C2(C)C)cc1)[C@@H]3C (stereo partly specified),0.29,0.13,–,–,20,–,–,–,–
2.3,Active,Active,Active,Active,Active,–,–,CCCCCCOC(C)c1c(C)c2cc3nc(c4c5[nH]c(cc6nc(cc1[nH]2)C(C)=C6CC)c(C)c5C(=O)C4)[C@@H](CCC(=O)NCCCCCCNC(=O)c1ccc(SC2=C(/C=C/C4=[N+](CCCCS(=O)(=O)[O-])c5ccc6ccccc6c5C4(C)C)CCC/C2=C\C=C2\N(CCCCS(=O)(=O)O)c4ccc5ccccc5c4C2(C)C)cc1)[C@@H]3C (stereo partly specified),0.59,0.72,–,–,–,Active,70,Active,–
2.5,Active,Active,Active,Active,Active,–,–,CCCCCCOC(C)c1c(C)c2cc3nc(c4c5[nH]c(cc6nc(cc1[nH]2)C(C)=C6CC)c(C)c5C(=O)C4)[C@@H](CCC(=O)NCCCCCCNC(=O)c1cccc(SC2=C(/C=C/C4=[N+](CCCCS(=O)(=O)[O-])c5ccc6ccccc6c5C4(C)C)CCC/C2=C\C=C2\N(CCCCS(=O)(=O)O)c4ccc5ccccc5c4C2(C)C)c1)[C@@H]3C (stereo partly specified),0.38,0.2,–,–,–,–,90,Active,–
